Measurements taken from ChEMBL document CHEMBL1154242, “ent-Kaurane and cembrane diterpenoids from Isodon sculponeatus and their cytotoxicity” (J Nat Prod, 2009).

How the values were obtained:
Format in all cases: functional, cell-based
K562 = assay: Cytotoxicity against human K562 cells after 48 hrs; settings: K562, 48 h
In short: (§1)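 Cells from the Shanghai Cell Bank were kept in RPMI1640 with 15% hormone-free heat-inactivated FBS, 2 mM glutamine, 100 U/mL penicillin G and 100 µg/mL streptomycin. Seeding was 5 × 10^4 cells/mL for K562 and 4 × 10^4 cells/mL for A549 and HepG2. Cells were exposed to compound for 48 h, and viability was read by CCK-8 at 450 and 650 nm. IC50 values come from triplicate experiments.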

A549 = assay: Cytotoxicity against human A549 cells after 48 hrs; settings: A549, 48 h; in short: as §1
HepG2 = assay: Cytotoxicity against human HepG2 cells after 48 hrs; settings: HepG2, 48 h; in short: as §1

SMILES | IC50 (K562) [nM] | IC50 (A549) [nM] | IC50 (HepG2) [nM]
C=C1C(=O)O[C@H]2/C=C(\C)C[C@@H]3C=C(CC/C=C(\C)CC[C@H]12)C(=O)O3 | 1250 | 1960 | 1400
C=C1C(=O)O[C@H]2/C=C(\C)C[C@@H]3C=C(CC[C@@H](OO)C(=C)CC[C@H]12)C(=O)O3 | 4300 | 4180 | 3110
C=C1C(=O)O[C@H]2/C=C(\C)C[C@@H]3C=C(C/C=C/[C@@](C)(OO)CC[C@H]12)C(=O)O3 | 1200 | 1550 | 900
C=C1[C@@H]2C[C@@H](O)[C@@H]3[C@](C2)(C(=O)O[C@H]2C[C@H](O)C(C)(C)[C@H]4[C@H](O)OC(=O)[C@@]243)[C@@H]1O [EMEMOGIN] | > 10000 | > 10000 | > 10000
C=C1C(=O)[C@]23C[C@H]1CC[C@H]2[C@@]12CO[C@@H](O)[C@@H]1C(C)(C)[C@@H](O)C[C@@H]2OC3=O [ENEMIN] | 1620 | > 10000 | 2020
C=C1[C@@H](O)[C@]23[C@H](O)[C@H]1CC[C@H]2[C@@]12CO[C@@]3(O)[C@@H](O)[C@@H]1C(C)(C)CC[C@@H]2O [ENMENOL] | > 10000 | > 10000 | > 10000
C=C1C(=O)[C@]23C[C@H]1C[C@H](O)[C@H]2[C@@]12CO[C@@H](O)[C@@H]1C(C)(C)CC[C@@H]2OC3=O [EPINODOSIN] | 560 | 2100 | 1620
CC1(C)CC[C@@H]2OC(=O)[C@@]34C[C@@H](C[C@H](O)[C@H]3[C@]23CO[C@@H](O)[C@H]13)[C@@H](CO)C4=O [MAOYECRYSTAL D] | > 10000 | > 10000 | > 10000
C=C1[C@@H]2C[C@@H](O)[C@H]3[C@@]45CO[C@@](O)([C@@H](O)[C@@H]4C(C)(C)CC[C@@H]5O)[C@]3(C2)[C@@H]1O [NERVOSANIN B] | > 10000 | > 10000 | > 10000
C=C1C(=O)[C@]23C[C@H]1C[C@@H](O)[C@H]2[C@@]12CO[C@@H](O)[C@@H]1C(C)(C)CC[C@@H]2OC3=O [NODOSIN] | 540 | > 10000 | 1920
C=C1C(=O)[C@]23C[C@H]1C[C@@H](O)[C@H]2[C@]12CO[C@@H]4OC[C@](C)(CC[C@@H]1OC3=O)[C@@H]42 [SCULPONEATIN A] | 1620 | 1900 | 1770
C=C1[C@@H]2C[C@@H](O)[C@@H]3[C@](C2)(C(=O)O[C@H]2CC[C@@]4(C)CO[C@H]5OC[C@]23[C@H]54)[C@@H]1O [SCULPONEATIN B] | > 10000 | > 10000 | > 10000
C=C1C(=O)[C@]23C[C@H]1C[C@@H](O)[C@H]2[C@@]1(COC3=O)[C@@H]2[C@H]3OC[C@]2(C)CC[C@H]1O3 [SCULPONEATIN C] | 780 | 2730 | 680
C=C1[C@@H]2C[C@H](O)[C@@H]3[C@](C2)(C(=O)OC2O[C@H](O)[C@@H]4[C@@](C)(CO)CC[C@H](O)[C@]243)[C@@H]1O (some centres undefined) [SCULPONEATIN D] | > 10000 | > 10000 | > 10000
C[C@]12CC[C@@H]3OC(=O)[C@@]45C[C@@H](C[C@@H](O)[C@H]4[C@]34CO[C@H](OC1)[C@H]24)[C@@]1(CCC2=C(O1)[C@]13C[C@H]2C[C@@H](O)[C@H]1[C@]12CO[C@@H]4OC[C@](C)(CC[C@@H]1OC3=O)[C@@H]42)C5=O [SCULPONIN D] | 1500 | 1000 | 1120
CC1(C)[C@H]2[C@H](O)OC[C@@]23[C@H](C[C@@H]1O)OC(=O)[C@@]12C[C@@H](C[C@@H](O)[C@H]13)[C@@]1(CCC3=C(O1)[C@]14C[C@H]3C[C@@H](O)[C@H]1[C@]13CO[C@@H]5OC[C@](C)(CC[C@@H]1OC4=O)[C@@H]53)C2=O [SCULPONIN E] | 2000 | 1850 | 1620
C=C1[C@@H]2C[C@H](O)[C@@H]3[C@](C2)(C(=O)O[C@H]2C[C@H](O)C(C)(C)[C@H]4[C@H](O)OC[C@@]243)[C@@H]1OC(C)=O [SCULPONIN F] | > 10000 | > 10000 | > 10000
C=C1C(=O)[C@]23C[C@H]1C[C@@H](O)[C@H]2[C@]12CO[C@H]4O[C@@H](O)[C@](C)(CC[C@@H]1OC3=O)[C@@H]42 [SCULPONIN G] | > 10000 | > 10000 | > 10000
C=C1C(=O)[C@]23C[C@H]1C[C@@H](O)[C@H]2[C@]12CO[C@@H]4O[C@H](O)[C@](C)(CC[C@@H]1OC3=O)[C@@H]42 [SCULPONIN H] | > 10000 | > 10000 | > 10000
C=C1[C@@H]2C[C@@H](O)[C@@H]3[C@](C2)(C(=O)O[C@H]2CC[C@@]4(C)[C@H](O)O[C@H]5OC[C@]23[C@H]54)[C@@H]1O [SCULPONIN I] | > 10000 | > 10000 | > 10000
C=C1[C@@H]2C[C@@H](O)[C@@H]3[C@](C2)(C(=O)O[C@H]2CC[C@]4(C)[C@H]5[C@H](OC[C@@]253)O[C@@H]4O)[C@@H]1O [SCULPONIN J] | > 10000 | > 10000 | > 10000
C=C1C(O)[C@]23C[C@H]1C[C@H](O)[C@H]2[C@]12CCC[C@@](C)(CO)[C@H]1[C@H](O)[C@]3(O)OC2 (some centres undefined) [SCULPONIN K] | > 10000 | > 10000 | > 10000
C=C1[C@@H]2CC(=O)[C@H]3[C@]45C=CC[C@@](C)(CO)[C@H]4[C@H](O)[C@](O)(OC5)[C@]3(C2)[C@@H]1O [SCULPONIN L] | > 10000 | > 10000 | > 10000
